Screening results from PubChem BioAssay.
M4 antag: CHRM4 antagonism in calcium assay. CHO-hM4 cells, ACh EC80, Fluo-8 calcium fluorescence. inhibition, % at 3 µM. hit rate 0.73% among 360,000. AID 624125;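 active = inhibition above its plate's cutoff, the mean inhibition of sample wells plus 3 SD, cut at about 27% in these data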
CHRM5 PAM: potentiates acetylcholine response at human M5 receptor; activation, % at 3 µM; hit rate 0.3% among 360,000; CHO-K1 hM5, Fluo-8 calcium, ACh EC20 PAM; 0% = ACh EC20, 100% = ACh EC100;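 active = activation above the run cutoff, the mean activation of all test compounds plus 3 SD, cut at about 18% in these data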
Target sequence (P08912 whole entry, looked up): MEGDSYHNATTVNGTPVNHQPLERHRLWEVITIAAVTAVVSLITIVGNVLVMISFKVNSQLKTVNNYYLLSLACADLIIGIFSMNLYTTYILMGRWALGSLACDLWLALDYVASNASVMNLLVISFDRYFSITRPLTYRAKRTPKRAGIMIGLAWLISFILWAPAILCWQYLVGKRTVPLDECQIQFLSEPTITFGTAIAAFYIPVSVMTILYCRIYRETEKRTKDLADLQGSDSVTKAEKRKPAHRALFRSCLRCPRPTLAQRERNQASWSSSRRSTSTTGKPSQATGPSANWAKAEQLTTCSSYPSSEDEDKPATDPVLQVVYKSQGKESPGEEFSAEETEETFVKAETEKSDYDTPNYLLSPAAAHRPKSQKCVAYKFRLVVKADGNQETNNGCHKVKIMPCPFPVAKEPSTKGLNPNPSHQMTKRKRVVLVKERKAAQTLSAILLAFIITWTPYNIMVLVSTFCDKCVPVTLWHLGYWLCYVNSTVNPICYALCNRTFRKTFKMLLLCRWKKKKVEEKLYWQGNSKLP
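Replicates: One well per compound, no replicates | System: Human M5 receptor in CHO-K1 cells | Benchmarks: Low control EC20 acetylcholine (0%), high control EC100 acetylcholine (100%) | Probe or stimulus: Acetylcholine, EC20 level | Times: Fluo-8 loading 80 min at 37 °C plus 30 min room temperature | Signal: Intracellular calcium via Fluo-8 fluorescence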
CHRM5 agonist: agonists of human muscarinic M5 receptor (CHRM5); AID 624037; hit rate 0.19% among 360,000; P08912; CHO-K1 hM5 cells, Fluo-8 calcium fluorescence; 0% DMSO wells, 100% maximal acetylcholine response; activation, % at 3 µM;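 active = activation above the run's mean over test compounds plus 3 SD, cut at about 23% in these data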;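 also: signal is peak over basal fluorescence ratio across the kinetic read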
M5 antag: CHRM5 antagonism in calcium assay. hit rate 0.59% among 360,000. CHO-hM5 cells, Fluo-8 calcium fluorescence, ACh EC80. AID 624040. inhibition, % at 3 µM. P08912;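 active = inhibition above a per-plate cutoff, the mean of that plate's test compounds plus 3 SD, cut at about 27% in these data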
CHRM4 agonist: CHRM4 agonism in calcium assay | hit rate 0.14% among 360,000 | activation, % at 3 µM | CHO-K1 hM4/Gqi5, Fluo-8 calcium fluorescence; vehicle 0%, full acetylcholine response 100% | P08173;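 active = activation above the run mean over all test wells plus 3 SD, cut at about 32% in these data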;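 also: peak over basal fluorescence ratio per well then scaled between controls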
M4 PAM: positive allosteric modulators of human muscarinic M4 receptor. P08173. AID 624126. CHO-K1 hM4/Gqi5, Fluo-8 calcium fluorescence, ACh EC20; 0% = ACh EC20, 100% = maximal ACh. hit rate 0.4% among 360,000. activation, % at 3 µM;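 active = activation above its plate's cutoff, the mean activation of sample wells plus 3 SD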
Of the large screens only hits and unclear results are named; the others gave an inactive call. The list is not random: actives were taken first. Their share in the collection is about 1.8%.

Cc1ccc(C(c2sc3nc(C)nn3c2O)N2CC(C)OC(C)C2)cc1 (configuration not stated)	none
CCC(=O)NCCn1ccc2ccccc21	none
O=S(=O)(NCC(c1ccccc1)N1CCNCC1)c1ccc(Cl)cc1 (configuration not stated)	none
O=c1[nH]c2ccccc2c2ccc(Cl)cc12	none
COc1ccc(C(=O)OCC[N+]2(C)CCOCC2)cc1	none
CC1CCCCC12NC(=O)N(CC(=O)Nc1ccccc1F)C2=O (configuration not stated)	M4 PAM 22
Cc1cccc(NC(=O)C2(c3ccc([N+](=O)[O-])cc3)CCCC2)c1	none
CC(=O)c1cc2c(cc1NS(=O)(=O)c1ccccc1)OCO2	M4 antag 30
CC1(c2ccc(OC(F)F)cc2)NC(=O)N(CC(=O)Nc2cccc(F)c2)C1=O (configuration not stated)	M4 antag 26, CHRM5 agonist 45, CHRM4 agonist 98
COc1ccc(Br)cc1C(=O)NCc1cccnc1	none
O=C(Nc1ccccc1Cl)c1cc(S(=O)(=O)N2CCCC(C(=O)O)C2)ccc1F (configuration not stated)	M4 PAM 51
COc1ccc(NC(=O)CSc2nc(O)cc(=O)n2-c2ccccc2)cc1	none
C=CCNC(=O)c1cc(-c2ccncc2)nc2c(C)cc(C)cc12	none
Cc1ccc(S(=O)(=O)CCC(=O)Oc2ccc(-c3nnco3)cc2)cc1	none
CCOC(=O)C1=NN(c2ccccc2)C2C(=O)N(c3ccccc3OC)C(=O)C12 (configuration not stated)	M5 antag 27
Cc1ccc(C)c(OCCC(=O)OCC(=O)NCCNC(=O)COC(=O)CCOc2cc(C)ccc2C)c1	M4 antag 38.5, M5 antag 34.5
COc1ccc(NC(=O)/C(Cl)=C(/Cl)S(=O)Cc2ccccc2)cn1 (configuration not stated)	M4 antag 36, M5 antag 42
Cc1c(F)cccc1NC(=O)c1ccc2c(c1)CCN2S(C)(=O)=O	none
COC(=O)c1cc(NC(=S)NCc2ccc(Cl)cc2)cc(C(=O)OC)c1	M5 antag 29
CC(=O)N(C1CC(C)C(C#N)(C#N)C1(C#N)C#N)N(C)C (configuration not stated)	none
CC(=O)N1N=C(c2ccc(C)cc2)OC1c1ccc(Br)cc1 (configuration not stated)	none
Cc1cccc2c3c([nH]c12)CCNC3	none
Cc1cccc(S(=O)Cc2ccc(C(=O)N3CCN(C(=O)c4ccco4)CC3)o2)c1 (configuration not stated)	CHRM5 PAM 22.2
Cc1ccc(NC(=O)c2cnccn2)cc1S(=O)(=O)N1CCCCCC1	M5 antag 28
O=C(Cn1c(=O)sc2ccccc21)Nc1ccc(O)cc1	M4 PAM 24
CCNC(=O)C1(c2ccccc2)CCCC1	none
Cc1cc(C)cc(NC(=O)COC(=O)Cn2cnc3c2c(=O)n(C)c(=O)n3C)c1	none
Oc1ccc(N=Nc2c(O)ccc3ccccc23)cc1	M4 PAM 31
CC(=O)NCC(=O)OC(C)C(=O)Nc1ccc(C(C)=O)cc1 (configuration not stated)	CHRM5 PAM 25
CCN(CC)C(=O)C1CCN(Cc2ccc(Br)cc2)CC1	M4 antag 31.7
CCN(CC(=O)Nc1ccc(OC)cc1)C(=O)Cc1ccsc1	M4 PAM 22.1
CCc1cccc(C)c1NC(=O)C1=C(C(=O)O)CCCC1	M4 antag 28
CC(=O)Nc1cc(-c2ccc(CO)cc2)cn2c(-c3cccc(C(F)(F)F)c3)cnc12	none
COc1ccc(N/C(N)=N/c2nc(C)cc(C)n2)cc1	none
CCCCn1c(N)c(N(CCOC)C(=O)CSc2ccc([N+](=O)[O-])cc2)c(=O)[nH]c1=O	none
CC1(c2ccc(OC(F)F)cc2)NC(=O)N(CC(=O)Nc2ccc(Cl)cc2F)C1=O (configuration not stated)	CHRM5 agonist 30
OCC[C@@H]1C[C@@H](O)[C@H](O)[C@]2(CCc3ccccc3O2)O1	none
Cc1c(C)n(C)c2ccc(C(=O)NCCc3ccco3)cc12	none
CCN(CC)CC(=O)N1c2ccccc2Sc2ccccc21	M4 antag 83.6, M5 antag 91.7
CCCCn1c(N)c(N(CC(C)C)C(=O)C2CC(=O)N(c3ccc(CC)cc3)C2)c(=O)[nH]c1=O (configuration not stated)	none
CC(C1CC2CCC1C2)n1c(-c2ccco2)n[nH]c1=S (configuration not stated)	M5 antag 28.9
O=C(NC1CC1)C1CCN(C2CCN(C(=O)c3ccc4cccc(F)c4n3)CC2)CC1	none
COc1cc(/C=N/NC(=O)CNC(=O)c2ccco2)ccc1O	M5 antag 27
COc1ccc(CCNC(=O)c2cc(-c3cc(C)cc(C)c3O)n[nH]2)cc1OC	M4 antag 39.4
O=C(Nc1cccnc1)OCc1ccccc1	none
CCCc1nnc(NC(=O)Cn2c(=O)oc3cc(Br)ccc32)s1	CHRM5 agonist 39
Nc1ccc(-c2nc3ccc(N)cc3[nH]2)cc1	none
FC(F)Oc1ccc(NC(=S)NC2CCCCCCC2)cc1	M5 antag 34
CCOc1ccccc1NC(=O)NC1CC2CCCC(C1)N2Cc1nnnn1CCc1ccccc1 (configuration not stated)	M4 antag 42.3
O=[N+]([O-])c1ccc(N/N=C/C=C/c2ccco2)cc1	CHRM5 agonist 29, M5 antag 32, CHRM4 agonist 38
Cc1ccc(S(=O)(=O)N2CCCC2C(=O)NCc2ccccc2Cl)cc1 (configuration not stated)	CHRM5 PAM 18.8
Cc1ccccc1CSc1nc2c(c(=O)[nH]1)CCC2	M4 PAM 36.9
COCCCn1cc(C(=O)c2ccccc2OCC(=O)Nc2cccc(F)c2)cc(C#N)c1=O	none
Cc1ccc2c(=O)n3c(nc2c1)C(CC(C)C)NC(=O)c1cccnc1-3 (configuration not stated)	none
Cc1ccc(CNS(=O)(=O)c2cn(C)c(=O)n(C)c2=O)cc1	none
Cc1sc2ncnc(N3CCN(S(=O)(=O)c4ccc(C(C)(C)C)cc4)CC3)c2c1C	none
